Source: ChEMBL document CHEMBL3808334, “Synthesis and in vitro evaluation of novel triazine analogues as anticancer agents and their interaction studies with bovine serum albumin” (Eur J Med Chem, 2016)

Legend:
[1] = Growth inhibition of human RXF393 cells assessed as cell growth at 10^-8 M incubated for 48 hrs by sulforhodamine B assay; assay type: functional; conditions: RXF 393, 48 h, read-out: Activity
[2] = Growth inhibition of human SF268 cells assessed as cell growth at 10^-5 M incubated for 48 hrs by sulforhodamine B assay; assay type: functional; conditions: SF-268, 48 h, read-out: Activity
[3] = Growth inhibition of human HL-60(TB) cells assessed as cell growth at 10 uM incubated for 48 hrs by sulforhodamine B assay; assay type: functional; conditions: HL-60, 48 h, read-out: Activity
[4] = Growth inhibition of human SNB19 cells assessed as cell growth at 10^-4 M incubated for 48 hrs by sulforhodamine B assay; assay type: functional; conditions: SNB-19, 48 h, read-out: Activity
[5] = tested on: NCI-H23; experiment: Growth inhibition of human NCI-H23 cells incubated for 48 hrs by sulforhodamine B assay; assay type: functional; conditions: NCI-H23, 48 h
Outline: (§1)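 Cells were plated at 5,000–40,000 per well according to doubling time and preincubated 24 h at 37 °C in 5% CO2; time-zero plates were then TCA-fixed. Five concentrations (10-fold or ½-log dilutions, DMSO stock) were incubated 48 h. Cells were TCA-fixed, stained with 0.4% SRB and read at 515 nm. GI50 was taken where [(Ti−Tz)/(C−Tz)]×100 = 50.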

[6] = tested on: NCI-H522; experiment: Growth inhibition of human NCI-H522 cells assessed as cell growth at 10^-5 M incubated for 48 hrs by sulforhodamine B assay; assay type: functional; conditions: NCI-H522, 48 h, read-out: Activity
[7] = tested on: Malme-3M; experiment: Growth inhibition of human MALME-3M cells assessed as cell growth at 10 uM incubated for 48 hrs by sulforhodamine B assay; assay type: functional; conditions: read-out: Activity
[8] = Growth inhibition of human OVCAR8 cells assessed as cell growth at 10^-7 M incubated for 48 hrs by sulforhodamine B assay; assay type: functional; conditions: OVCAR-8, 48 h, read-out: Activity
[9] = tested on: NCI-H460; experiment: Growth inhibition of human NCI-H460 cells assessed as cell growth at 10 uM incubated for 48 hrs by sulforhodamine B assay; assay type: functional; conditions: NCI-H460, 48 h, read-out: Activity
[10] = tested on: NCI/ADR-RES; experiment: Growth inhibition of human NCI/ADR-RES cells assessed as cell growth at 10^-6 M incubated for 48 hrs by sulforhodamine B assay; assay type: functional; conditions: read-out: Activity
[11] = Growth inhibition of human HL-60(TB) cells assessed as cell growth at 10^-7 M incubated for 48 hrs by sulforhodamine B assay; assay type: functional; conditions: HL-60, 48 h, read-out: Activity
Outline: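 Cells plated at 5,000–40,000/well according to doubling time and preincubated 24 h at 37 °C, 5% CO₂, with time-zero plates TCA-fixed. Drugs were kept as DMSO concentrates at 400× the top concentration and diluted in medium with 50 µg/ml gentamicin. Five 10-fold or ½-log dilutions were run for 48 h, followed by SRB staining and A515. Percent growth = (Ti−Tz)/(C−Tz)×100, or (Ti−Tz)/Tz×100 when Ti<Tz.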

[12] = tested on: HT-29; experiment: Growth inhibition of human HT-29 cells assessed as cell growth at 10 uM incubated for 48 hrs by sulforhodamine B assay; assay type: functional; conditions: HT-29, 48 h, read-out: Activity
[13] = Growth inhibition of human SF295 cells assessed as cell growth at 10^-5 M incubated for 48 hrs by sulforhodamine B assay; assay type: functional; conditions: SF-295, 48 h, read-out: Activity
[14] = tested on: U-251; experiment: Growth inhibition of human U251 cells assessed as cell growth at 10^-7 M incubated for 48 hrs by sulforhodamine B assay; assay type: functional; conditions: U-251, 48 h, read-out: Activity
[15] = molecular target: Albumin (Bos taurus, UniProt P02769); experiment: Binding affinity to bovine serum albumin assessed as binding constant in emission spectra by Benesie-Hildebrand plot analysis; assay type: ADME; conditions: cattle, isolated protein
Sequence of Albumin (P02769 whole entry): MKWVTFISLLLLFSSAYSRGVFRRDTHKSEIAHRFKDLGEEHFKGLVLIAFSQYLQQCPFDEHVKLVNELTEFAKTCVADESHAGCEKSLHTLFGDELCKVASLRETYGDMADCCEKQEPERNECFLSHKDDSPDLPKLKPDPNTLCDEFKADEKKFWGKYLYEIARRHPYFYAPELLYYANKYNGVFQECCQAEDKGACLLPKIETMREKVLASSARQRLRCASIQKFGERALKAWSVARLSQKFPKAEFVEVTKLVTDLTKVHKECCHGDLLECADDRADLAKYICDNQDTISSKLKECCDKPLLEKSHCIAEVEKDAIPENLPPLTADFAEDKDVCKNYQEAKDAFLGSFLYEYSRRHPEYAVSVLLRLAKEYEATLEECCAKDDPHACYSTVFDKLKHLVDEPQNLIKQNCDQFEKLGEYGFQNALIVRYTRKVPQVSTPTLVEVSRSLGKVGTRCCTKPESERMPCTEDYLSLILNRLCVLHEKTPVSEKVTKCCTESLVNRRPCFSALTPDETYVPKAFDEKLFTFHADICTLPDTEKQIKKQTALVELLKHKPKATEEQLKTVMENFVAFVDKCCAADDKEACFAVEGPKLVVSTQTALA
Outline: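 BSA, 10 µM, in 0.1 M phosphate buffer pH 7.4, titrated with compound (0–20 µM per the figure; diluted from 10⁻³ mol L⁻¹ DMSO stocks). Run at 300 K in a 1 cm quartz cell. UV spectra taken 200–800 nm after 5 min equilibration; fluorescence excited at 280 nm, emission 351 nm, slit 10 nm. K is the intercept/slope ratio of a linear fit of 1/(A₀−A) or 1/(F₀−F) vs 1/[compound].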

[16] = Growth inhibition of human ovarian cancer cells incubated for 48 hrs by sulforhodamine B assay; assay type: functional; conditions: Cancer cell lines; for CC50: read-out: LC50 (the source's name)
[17] = tested on: SN12C; experiment: Growth inhibition of human SN12C cells assessed as cell growth at 10^-4 M incubated for 48 hrs by sulforhodamine B assay; assay type: functional; conditions: read-out: Activity
[18] = tested on: MCF7; experiment: Growth inhibition of human MCF7 cells incubated for 48 hrs by sulforhodamine B assay; assay type: functional; conditions: MCF7, 48 h; outline: as §1
[19] = Growth inhibition of human DU145 cells assessed as cell growth at 10^-8 M incubated for 48 hrs by sulforhodamine B assay; assay type: functional; conditions: DU-145, 48 h, read-out: Activity
Outline: (§2)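 Cells seeded at 5,000–40,000/well according to doubling time and preincubated 24 h at 37 °C, 5% CO2. Time-zero plates were TCA-fixed. DMSO concentrate was diluted in medium with 50 µg/ml gentamicin to give five concentrations (10-fold or ½ log steps), then exposed 48 h. Cells were TCA-fixed, stained with 0.4% SRB and read at 515 nm. Percent growth was taken against time-zero and control; GI50, TGI and LC50 derived.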

[20] = tested on: NCI-H322M; experiment: Growth inhibition of human NCI-H322M cells assessed as cell growth at 10 uM incubated for 48 hrs by sulforhodamine B assay; assay type: functional; conditions: read-out: Activity
[21] = tested on: MCF7; experiment: Growth inhibition of human MCF7 cells assessed as cell growth at 10 uM incubated for 48 hrs by sulforhodamine B assay; assay type: functional; conditions: MCF7, 48 h, read-out: Activity
[22] = tested on: A498; experiment: Growth inhibition of human A498 cells assessed as cell growth at 10^-6 M incubated for 48 hrs by sulforhodamine B assay; assay type: functional; conditions: A498, 48 h, read-out: Activity
Outline: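 Five-dose assay: five concentrations from 10-fold or ½-log serial dilutions. Cells are plated at 5,000–40,000 per well according to doubling time, grown 24 h, then exposed 48 h at 37 °C, 5% CO₂. Fixed with cold 50% TCA (final addition) for 60 min at 4 °C and stained with 0.4% SRB in 1% acetic acid. Bound dye is solubilized in 10 mM Tris base and read at 515 nm. GI₅₀ is where [(Ti−Tz)/(C−Tz)]×100 = 50, with a time-zero plate as Tz.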

[23] = Growth inhibition of human HCT116 cells assessed as cell growth at 10^-7 M incubated for 48 hrs by sulforhodamine B assay; assay type: functional; conditions: HCT-116, 48 h, read-out: Activity; outline: as §2
[24] = Growth inhibition of human UACC62 cells assessed as cell growth at 10^-7 M incubated for 48 hrs by sulforhodamine B assay; assay type: functional; conditions: UACC-62, 48 h, read-out: Activity
[25] = read-out: LC50 (the source's name)
[26] = read-out: pLC50 (the source's name) (converted)

| Compound | growth at 0.01 µM [1] | growth at 10 µM [2] | growth at 10 µM [3] | growth at 100 µM [4] | GI50 ([5]; read-out: GI50) | TGI ([5]; read-out: TGI) | GI50 ([5]; read-out: pGI50 (converted)) | TGI ([5]; read-out: pTGI (converted)) | growth at 10 µM [6] | growth at 10 µM [7] | growth at 0.1 µM [8] | growth at 10 µM [9] | growth at 1 µM [10] | growth at 0.1 µM [11] | growth at 10 µM [12] | growth at 10 µM [13] | growth at 0.1 µM [14] | K [15] | GI50 [16] | TGI [16] | also measured |
| --- | --- | --- | --- | --- | --- | --- | --- | --- | --- | --- | --- | --- | --- | --- | --- | --- | --- | --- | --- | --- | --- |
| c1ccc2[nH]c(-c3ccc(Nc4nc(N5CCCCC5)nc(N5CCOCC5)n4)cc3)nc2c1 | 96% | 5% | -22.7% | -1% | 3.05 µM | 15.7 µM | 3.02 µM | 15.8 µM | -24% | -50.2% | 96% | 0.81% | 95% | 100% | -28.1% | -43% | 97% | 5.7 ×10⁴ /M | 3.46 µM | 22.6 µM | CC50 [5, 25]: > 100 µM; CC50 [5, 26]: > 100 µM; CC50 [16]: 26.9 µM; growth at 100 µM [17]: -12%; GI50 ([18]; read-out: GI50): 2.4 µM; CC50 [18, 25]: > 100 µM; TGI ([18]; read-out: TGI): 7.9 µM; GI50 ([18]; read-out: pGI50 (converted)): 2.4 µM; CC50 [18, 26]: > 100 µM; TGI ([18]; read-out: pTGI (converted)): 7.94 µM; growth at 0.01 µM [19]: 102%; growth at 10 µM [20]: 35%; growth at 10 µM [21]: 3.49%; growth at 1 µM [22]: 83%; growth at 0.1 µM [23]: 94%; growth at 0.1 µM [24]: 96% |
| Clc1ccc(-c2nc(Nc3ccc(-c4nc5ccccc5[nH]4)cc3)nc(N3CCOCC3)n2)cc1 | 100% | -80% | -81.4% | 1% | 1.7 µM | 3.66 µM | 1.7 µM | 3.63 µM | -76% | -73.4% | 103% | -80.3% | 37% | 90% | -78.6% | -85% | 103% | 4.2 ×10⁷ /M | 0.92 µM | 2.3 µM | CC50 [16]: 5.2 µM; growth at 100 µM [17]: -14%; GI50 ([18]; read-out: GI50): 0.194 µM; TGI ([18]; read-out: TGI): 0.49 µM; GI50 ([18]; read-out: pGI50 (converted)): 0.195 µM; TGI ([18]; read-out: pTGI (converted)): 0.49 µM; growth at 0.01 µM [19]: 101%; growth at 10 µM [20]: -92.8%; growth at 10 µM [21]: -73.8%; growth at 1 µM [22]: 89%; growth at 0.1 µM [23]: 93%; growth at 0.1 µM [24]: 93% |
